Source: PubChem BioAssay (several laboratories)
JNK3 blocker – inhibitors of human JNK3 kinase; purified JNK3 kinase activity, HTS; AID 746; actives 0.61% (n = 60,000); inhibition, % at 8 µM; P53779; in the data active = inhibition above about 17%
HEK293 NFkB inh – inhibitors of the PMA/ionomycin-induced NF-kB reporter in HEK293 cells; HEK-293 NF-kB luciferase reporter, luminescence; inhibition, % at 3 µM; actives 0.21% (n = 62,000);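 active = inhibition above the mean of all tested compounds plus 3 SD, cut at about 40% in these data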
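System – HEK-293 cells with stable firefly luciferase reporter driven by four HIV NF-kB elements · Doses – one dose, 3 µM · Schedule – 1 h compound pre-incubation, 16 h PMA/ionomycin at 37 °C · Technique – luminescence from luciferase substrate reagent · Measure – percent inhibition normalized per plate to DMSO and reference-inhibitor controls · Replicates – tested once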
M1 antagonist – antagonists of rat M1 muscarinic receptor | B-score at 10 µM | CHO-M1 cells, Fluo-4 calcium, ACh EC80 antagonist mode; active compounds read low | actives 3.4% (n = 64,000);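 active = calcium fluorescence response, raw or row-and-column corrected B-score, differing from the plate sample mean either way at a set confidence level, mostly lower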
Target sequence (P08482 whole entry, looked up): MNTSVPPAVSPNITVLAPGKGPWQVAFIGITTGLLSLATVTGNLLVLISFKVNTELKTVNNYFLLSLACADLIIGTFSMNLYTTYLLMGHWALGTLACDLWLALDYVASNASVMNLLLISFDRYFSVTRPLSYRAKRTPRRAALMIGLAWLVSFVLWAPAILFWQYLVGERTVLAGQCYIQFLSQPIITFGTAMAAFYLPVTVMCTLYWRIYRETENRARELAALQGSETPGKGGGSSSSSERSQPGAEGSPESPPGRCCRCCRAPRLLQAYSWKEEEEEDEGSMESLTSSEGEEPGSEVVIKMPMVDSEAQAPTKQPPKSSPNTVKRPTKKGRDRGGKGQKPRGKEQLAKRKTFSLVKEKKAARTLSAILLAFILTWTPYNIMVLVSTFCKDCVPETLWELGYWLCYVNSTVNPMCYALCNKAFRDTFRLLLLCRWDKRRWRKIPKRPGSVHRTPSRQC
M1 agonist – agonists of M1 muscarinic receptor. B-score at 10 µM. AID 626. actives 3% (n = 64,000). CHO-M1 cells, Fluo-4 calcium fluorescence, agonist mode; active compounds read high;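 active = fluorescence rise, raw or as B-score row- and column-corrected plate score, outside the 99.7% band of its plate's samples, either direction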
BAP1 inh – blocks human BAP1 ubiquitin-AMC hydrolysis; Q92560; recombinant BAP1, Ub-AMC hydrolysis fluorescence kinetic; active compounds read low; calls only at 20 µM; actives 0.48% (n = 72,000); AID 436;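 active = activity remaining at or below 50% of control, provided the compound also passes the data quality filters; inactive = the rest, including low values that fail the filters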
HER2 expr 66K – lowers expression of human Her2 kinase; actives 0.69% (n = 65,000); SKBR-3 HER2 protein level, AlphaScreen, 18-24 h; active compounds read low; P04626; HER2 level % of control, % at 10 µM;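 active = HER2 level under 5% of the carrier-only control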;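 note: lower value means stronger loss of Her2 protein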
M1 antag confirm – M1 muscarinic receptor (rat) antagonism, confirmed. shares compounds with M1 antagonist. CHO-M1 cells, Fluo-4 calcium, ACh EC80 antagonism; active compounds read low. calcium response (max-min fluorescence) at 10 µM. actives 43% (n = 1,700);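 active = calcium response below the same-plate mean of wells given acetylcholine alone at its 80%-effect dose, minus 3 SD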
mGluR4 antag – mGluR4 (human) activity, M1 antagonist secondary assay. shares compounds with M1 antagonist. CHO-mGluR4 calcium flux, Fluo-4 fluorescence, glutamate EC80; active compounds read low. fluorescence response (max-min) at 10 µM. actives 0.9% (n = 1,700). AID 678;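 active = fluorescence response below the plate's average for near-maximal glutamate wells, less 3 SD of those wells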;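 note: raw unnormalized fluorescence span taken in the window right after glutamate addition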
Hits are given with their value; n = inactive; x = no result shown. The list is not random: actives were taken first. Their share in the collection is about 6.6%.

SMILES | JNK3 blocker | HEK293 NFkB inh | M1 antagonist | M1 agonist | BAP1 inh | HER2 expr 66K | M1 antag confirm | mGluR4 antag
O=C1c2ccccc2C(=O)N1CC1=CCS(=O)(=O)C1 | n | n | -2 | n | n | n | n | n
Cc1nnc(SCC(=O)Nc2nccs2)s1 | n | n | n | n | n | n | x | x
Nn1c(-c2ccccn2)nnc1-c1ccccn1 | n | n | -3.1 | n | n | n | n | n
Cc1nn(C)c(C)c1S(=O)(=O)N1CCCC(C(=O)N2CCN(c3ccccc3)CC2)C1 (configuration not stated) | n | n | -2.27 | n | n | n | n | n
Clc1ccc(OCc2nnc(SCCN3CCCCC3)n2Cc2ccco2)cc1 | n | n | -13 | n | n | n | 21 | n
O=C(COC(=O)c1c2c(nc3ccccc13)CCC2)c1ccc(-c2ccccc2)cc1 | x | x | x | x | n | x | x | x
C1CCN=C(Nc2nc3c(s2)CCCC3)CC1 | x | n | -6.44 | n | n | n | 468 | n
O=C(Nc1ccc2c(c1)OCO2)c1ccc(Br)c(S(=O)(=O)N2CCCC2)c1 | n | n | n | n | n | n | x | x
CCc1cccc2c(C#N)cn(CC(=O)NCc3ccco3)c12 | n | n | n | n | n | n | x | x
Cc1cc(-c2nnc(SCc3ccccn3)o2)no1 | n | n | -1.8 | n | n | n | n | n
COCCCNC(=O)CSC1=Nc2ccccc2C2=NC(CC(=O)NCc3ccccc3)C(=O)N12 (configuration not stated) | n | n | -2.51 | n | n | n | n | n
COc1ccc(N2C(=O)C3CCCN3C2c2cc(OC)c(OC)c(OC)c2)cc1 (configuration not stated) | n | n | -2.1 | n | n | n | n | n
Oc1ccccc1Oc1ncc(Br)c(N2CCOCC2)n1 | n | n | -16.9 | n | n | n | 16 | n
Cc1onc(-c2c(Cl)cccc2Cl)c1C(=O)Nc1ccc2c(c1)OCCO2 | n | n | -3.06 | n | n | n | 424 | n
O=C(CN1CCC(n2nnc3cc(F)ccc32)CC1)NC1CCCCC1 | n | n | -3.7 | n | n | n | n | n
CC1=C(C(=O)Nc2ccccc2)C(c2ccc(C)o2)n2ncnc2N1 (configuration not stated) | n | n | n | n | n | n | x | x
CC(=O)C1=C(C)N=c2s/c(=C/c3ccc4c(c3)OCO4)c(=O)n2C1c1ccc(N(C)C)cc1 (configuration not stated) | x | n | n | n | x | n | x | x
Cc1[nH]n(-c2ccccc2)c(=O)c1C(c1ccc(C#N)cc1)c1c(C)[nH]n(-c2ccccc2)c1=O | x | x | x | x | n | x | x | x
CCN(Cc1ccccc1)C(=O)CSc1nc(C)cc(C)c1C#N | n | n | -2.4 | n | n | n | n | n
COc1cc2[nH]c3c(=O)n(CCN(C(C)C)C(C)C)cnc3c2cc1OC | n | x | -4.61 | n | n | n | n | n
Cc1ccc(N2C(=O)C(N3C(=O)c4cccc([N+](=O)[O-])c4C3=O)C2c2ccccc2F)cc1Cl (configuration not stated) | x | x | x | x | n | x | x | x
O=C(NCCN1CCN(Cc2ccccc2Cl)CC1)C(=O)Nc1ccc(Br)cc1 | x | x | x | x | n | x | x | x
Cc1cc(-c2ccccc2)c2nncn2n1 | n | n | -14 | n | n | n | n | n
COC(=O)c1ccccc1NC(=O)CN1CCC(n2nnc3cc(F)ccc32)CC1 | n | n | -4.6 | n | n | n | n | n
Cn1c(CCN2CCN(c3ccccc3)CC2)nc2cc(NC(=O)c3ccco3)ccc21 | n | n | -5.5 | n | n | n | 125 | n
SMILES | JNK3 blocker | HEK293 NFkB inh | M1 antagonist | M1 agonist | BAP1 inh | HER2 expr 66K | M1 antag confirm | mGluR4 antag
Cc1nnc(SCC(=O)c2cc(C)n(-c3ccc4c(c3)OCO4)c2C)s1 | n | n | n | n | n | n | x | x
CCN(CCCNC(=O)C1CCN(S(=O)(=O)c2cccc3nonc23)CC1)Cc1ccccc1 | x | n | -6.8 | n | n | n | 304 | n
CCCCOc1ccccc1NC(=O)CC1SC(=NCC)N(CC)C1=O (configuration not stated) | n | n | -2.8 | n | n | n | n | n
COc1ccc(C(=O)Nc2cccc(C(=O)Nc3cccc4ccccc34)c2)cc1[N+](=O)[O-] | x | x | x | x | n | x | x | x
CCOC(=O)c1c(CN(CC)CC)oc2cc(Br)c(O)cc12 | n | n | -2 | n | n | n | n | n
Cc1ccc(C)c(NCc2ccc3c(c2)OCO3)c1 | x | x | x | x | n | x | x | x
CCc1nc(Nc2ccncc2)c2oc3ccccc3c2n1 | n | n | -2.4 | n | x | n | 441 | n
CCC(=O)NS(=O)(=O)c1ccc(NC(=O)c2ccccc2Cl)cc1 | x | x | x | x | n | x | x | x
COc1cc(N)cc2sc(NC(=O)c3ccc(N)cc3)nc12 | x | x | x | x | n | x | x | x
COC(=O)/C=c1/sc2n(c1=O)CCN=2 | n | n | n | n | n | n | x | x
CC(=O)N1CCc2cc(S(=O)(=O)CCC(=O)O)ccc21 | n | n | n | n | n | n | x | x
COc1ccc(-c2oc3ncn(CCN4CCOCC4)c(=N)c3c2-c2ccc(OC)cc2)cc1 | n | n | -11 | n | n | n | 261 | n
CC1=C(C(=O)Nc2cccc(C)c2C)C(c2cccs2)NC(=O)N1 (configuration not stated) | x | x | x | x | n | x | x | x
CCOc1ccc(CCNC(=O)Cn2c(-c3nonc3N)nc3ccccc32)cc1OCC | n | n | n | n | n | n | x | x
CCN(C(=O)Cc1c(C(=O)O)[nH]c2ccccc12)c1cc(OC)ccc1OC | x | n | -2.24 | n | n | n | n | n
O=C(CN1CCC(O)CC1)N1c2ccccc2C=Cc2ccccc21 | n | n | -5.6 | n | n | n | 243 | n
CN(C)CCNc1ncnc2c1cnn2-c1ccc(Cl)cc1 | n | n | n | n | n | n | x | x
COc1cccc(NC(=O)CSc2nnc(-c3cc(C)n(-c4ccccc4)c3C)o2)c1 | n | 41.3 | -2.6 | n | x | n | n | n
O=[N+]([O-])c1ccc(-c2nc3ccccc3c3nc4ccccc4n23)cc1 | x | x | x | x | n | x | x | x
Cn1c(C(=O)N2CCCC(C(=O)NCCc3ccccc3)C2)cc2sccc21 (configuration not stated) | n | n | -6.11 | n | x | n | 328 | n
CN1CCN(c2ccccc2NC(=O)c2ccc(OCc3ccccc3)cc2)CC1 | n | n | -2.15 | n | n | n | 403 | n
CCCCC(=O)Nc1nc(C)c(C(C)=O)s1 | n | n | n | n | n | n | x | x
CCOc1ccc(C2=Nn3c(nnc3-c3ccccn3)SC2)cc1 | n | x | -3.15 | n | n | n | n | n
O=C(Nc1ccc(-c2nc3cc(Cl)ccc3o2)cc1)c1cc([N+](=O)[O-])ccc1Cl | x | x | x | x | n | x | x | x
